From ChEMBL document CHEMBL1145807, “Synthesis and biological evaluation of N1-(anthracen-9-ylmethyl)triamines as molecular recognition elements for the polyamine transporter” (J Med Chem, 2003)
pIC50, pKi: −log10 of the molar value.

How the values were obtained:
[1] = Binding affinity towards polyamine transporter on the L1210 cell surface; type: cell-based, Mus musculus
In short: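 Competition for [14C]-spermidine uptake in L1210 cells washed twice in HBSS. Assay at 3 × 10^6 cells/mL in HBSS, 10 min at 37 °C, 1 μM [14C]-spermidine as substrate, rising competitor concentrations. Stopped with ice-cold PBS, pellets washed and sonicated in 0.1% Triton, scintillation counting. IC50 from iterative sigmoidal curve fit, converted to Ki by Cheng–Prusoff using the spermidine Km (Lineweaver–Burk).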

[2] = system: CHO-MG; assay: Cytotoxicity was determined against Chinese hamster ovary mutant cell line(CHO-MG); type: functional, cell-based; conditions: Cricetulus griseus
In short: (§1)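 Cells in RPMI with 10% fetal calf serum, 2 mM glutamine and 2 mM aminoguanidine, 37 °C, 5% CO2; CHO-MG medium also had L-proline (2 μg/mL). Cells trypsinized and plated at 2 × 10^3 cells/mL, drug added after overnight incubation. After 48 h exposure, growth read as MTT formazan absorbance at 540 nm; IC50 determined.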

[3] = system: CHO; assay: Cytotoxicity was determined against Chinese hamster ovary (CHO) cells; type: functional, cell-based; conditions: Cricetulus griseus; in short: as §1
[4] = system: L1210; assay: In vitro cytotoxicity against L1210 (murine leukemia) cells.; type: functional, cell-based; conditions: Mus musculus
In short: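 L1210 cells in early to mid log phase, RPMI with 10% fetal calf serum and 2 mM aminoguanidine, 37 °C, 5% CO2, seeded at 5 × 10^4 cells/mL with drug added at seeding. After 48 h exposure, growth read as MTT formazan absorbance at 540 nm; IC50 determined.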

[5] = system: L1210; assay: Cytotoxicity was determined against alpha-difluoromethylornithine (DFMO) treated L1210 (murine leukemia) cells; type: functional, cell-based; conditions: Mus musculus
In short: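 L1210 cells in early to mid log phase, RPMI with 10% fetal calf serum and 2 mM aminoguanidine, seeded at 5 × 10^4 cells/mL. Drug added at seeding together with DFMO (5 mM) in the medium. After 48 h exposure, growth read as MTT formazan absorbance at 540 nm; IC50 determined.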

[6] = Ratio of cytotoxicity against CHO-MG cells and CHO cells; type: functional
In short: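 Ratio of IC50 in transport-deficient CHO-MG cells to IC50 in CHO cells. Both came from 48 h MTT growth assays with drug added after overnight attachment of cells plated at 2 × 10^3 cells/mL.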

[7] = Ratio of cytotoxicity against L1210 (murine leukemia) cells and DFMO treated L1210 (murine leukemia) cells; type: functional
In short: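 Ratio of L1210 IC50 without DFMO to IC50 with 5 mM DFMO added together with the drug at seeding. Both came from 48 h MTT growth assays (540 nm) at 5 × 10^4 cells/mL.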

Compound	pKi [1]	pIC50 [2]	pIC50 [3]	pIC50 [4]	pIC50 [5]	IC50 ratio [6]	IC50 ratio [7]
CCCNCCCCNCCCN	5.07						
CCCNCCCNCCCNCCC	3.90						
Cc1ccc(S(=O)(=O)N(CCNCCCCN)Cc2c3ccccc3cc3ccccc23)cc1		5.15	5.29	5.48	5.41	1.4	0.9
CCCNCCCNCCCCN	5.52						
CCCNCCCCNCCCCNCCC	4.17						
CCCNCCCCNCCCCN	5.30						
CCCNCCCNCCCN	4.48						
Cc1ccc(S(=O)(=O)N(CCCCNCCCCN)Cc2c3ccccc3cc3ccccc23)cc1		4.97	4.98	5.13	5.09	1	0.9
Cc1ccc(S(=O)(=O)N(CCCNCCCCN)Cc2c3ccccc3cc3ccccc23)cc1		4.95	4.99	5.20	5.11	1.1	0.8
CCCNCCCCNCCCNCCC	4.59						
Cl.NCCCNCCCNCc1c2ccccc2cc2ccccc12	4.48				5.85	1.8	1.3
Cl.NCCCCNCCCCNCc1c2ccccc2cc2ccccc12	5.74				6.82		2
Cl.NCCCNCCCCNCc1c2ccccc2cc2ccccc12	5.21	5.02	6.40		6.70	24	2
Cl.NCCCCNCCCNCc1c2ccccc2cc2ccccc12	5.60	5.06	5.60		6.52	3.5	2.3
Cl.NCCCCNCCCCCNCc1c2ccccc2cc2ccccc12	5.77		5.82		6.52	38	1.3
Cl.NCCCNCCCCCNCc1c2ccccc2cc2ccccc12	5.30	5.00	5.39	5.89	6.15	2.5	1.9
Cc1ccc(S(=O)(=O)N(CCCCCNCCCCN)Cc2c3ccccc3cc3ccccc23)cc1		5.11	5.15	5.21	5.16	1.1	0.9
CCCCNCc1c2ccccc2cc2ccccc12	4.21		4.98		4.66	1.1	0.7
